This is a sample that favours compounds with a hit; in the whole collection about 1.8% have one here.
M4 PAM – human M4 muscarinic receptor positive allosteric modulators, primary screen, CHO-K1 cells, Fluo-8 calcium fluorescence. AID 624126, 2012. actives 0.4% (n = 360,000). CHO-K1 hM4/Gqi5, ACh EC20; 0% = ACh EC20, 100% = maximal ACh. activation, % at 3 µM;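 active = activation above its plate's cutoff, the mean activation of sample wells plus 3 SD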
Target sequence (P08173 whole entry, looked up): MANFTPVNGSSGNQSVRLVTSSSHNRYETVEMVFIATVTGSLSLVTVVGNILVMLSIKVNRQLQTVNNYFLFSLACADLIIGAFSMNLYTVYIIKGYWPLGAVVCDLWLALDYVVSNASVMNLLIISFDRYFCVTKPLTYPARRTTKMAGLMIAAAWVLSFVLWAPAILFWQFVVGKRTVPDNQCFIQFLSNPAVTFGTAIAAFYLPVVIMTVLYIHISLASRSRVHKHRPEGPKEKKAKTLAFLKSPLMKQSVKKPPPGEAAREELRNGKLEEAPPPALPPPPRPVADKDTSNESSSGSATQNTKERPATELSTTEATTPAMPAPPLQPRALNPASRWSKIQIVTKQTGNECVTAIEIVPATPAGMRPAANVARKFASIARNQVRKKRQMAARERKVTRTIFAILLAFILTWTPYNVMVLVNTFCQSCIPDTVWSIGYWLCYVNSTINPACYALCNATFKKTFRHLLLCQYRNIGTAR
M5 antag – human M5 muscarinic receptor antagonists, primary screen, CHO cells, Fluo-8 calcium fluorescence; Muscarinic acetylcholine receptor M5 (Homo sapiens), P08912; CHO-hM5 cells, ACh EC80; inhibition, % at 3 µM; actives 0.59% (n = 360,000);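 active = inhibition above a per-plate cutoff, the mean of that plate's test compounds plus 3 SD, cut at about 27% in these data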;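 note: 0% = acetylcholine EC80 with DMSO and 100% = DMSO without agonist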
M4 antag – human M4 muscarinic receptor antagonists, primary screen, CHO cells, Fluo-8 calcium fluorescence; Muscarinic acetylcholine receptor M4 (Homo sapiens), P08173; CHO-hM4 cells, ACh EC80; inhibition, % at 3 µM; actives 0.73% (n = 360,000);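 active = inhibition above its plate's cutoff, the mean inhibition of sample wells plus 3 SD, cut at about 27% in these data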;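 note: 0% = acetylcholine EC80 with DMSO and 100% = DMSO without agonist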
M5 ag – human M5 muscarinic receptor agonists, primary screen, CHO-K1 cells, Fluo-8 calcium fluorescence | activation, % at 3 µM | CHO-K1 hM5 cells; 0% DMSO wells, 100% maximal acetylcholine response | AID 624037, 2012 | Muscarinic acetylcholine receptor M5 (Homo sapiens), P08912 | actives 0.19% (n = 360,000);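 active = activation above the run's mean over test compounds plus 3 SD, cut at about 23% in these data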;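 note: signal is peak over basal fluorescence ratio across the kinetic read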
M4 ag – human M4 muscarinic receptor agonists, primary screen, CHO-K1 cells, Fluo-8 calcium fluorescence | CHO-K1 hM4/Gqi5; vehicle 0%, full acetylcholine response 100% | actives 0.14% (n = 360,000) | activation, % at 3 µM;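 active = activation above the run mean over all test wells plus 3 SD, cut at about 32% in these data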;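 note: peak over basal fluorescence ratio per well then scaled between controls; 0% = DMSO wells and 100% = acetylcholine at EC100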
CHRM5 PAM – human M5 muscarinic receptor positive allosteric modulators, primary screen, CHO-K1 cells, Fluo-8 calcium fluorescence | Muscarinic acetylcholine receptor M5 (Homo sapiens), P08912 | CHO-K1 hM5, ACh EC20 PAM; 0% = ACh EC20, 100% = ACh EC100 | activation, % at 3 µM | actives 0.3% (n = 360,000) | AID 624038, 2012;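 active = activation above the run cutoff, the mean activation of all test compounds plus 3 SD, cut at about 18% in these data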
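system = human M5 receptor in CHO-K1 cells | reagent = EC20 acetylcholine as agonist stimulus | compound dosing = single-point, 3 µM nominal | incubation = Fluo-8 loading 80 min at 37 °C plus 30 min room temperature | detection = Fluo-8 calcium dye fluorescence, kinetic read | benchmarks = low control EC20 acetylcholine (0%), high control EC100 acetylcholine (100%)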
Starred values were filed as active, the others as inactive.

What do the screens show for `Nc1cccc(SC2CC(=O)N(c3ccc(Cl)cc3C(=O)c3ccccc3)C2=O)c1` (stereo not drawn)?
M4 PAM: 0; M5 antag: 27*; M4 antag: -9; M5 ag: -2; M4 ag: 2; CHRM5 PAM: -6

How did CCOC(=O)[C@]12Cc3cc(C)ccc3[C@H]1N(C1CCCCC1)C(=O)c1cc(OC)ccc12 do in these assays?
M4 PAM: -2; M5 antag: 18; M4 antag: 65*; M5 ag: 50*; M4 ag: 1; CHRM5 PAM: 8

What do the screens show for `Nc1ccc(CC(N)c2csc(Nc3ncccn3)n2)cc1` (stereo not drawn)?
M4 PAM: 10; M5 antag: 3; M4 antag: -7; M5 ag: -1; M4 ag: 0; CHRM5 PAM: -8

How did C[C@]12CC[C@@H](O)CC1=CCC1C2CC[C@@]2(C)C1C[C@@H](F)[C@@H]2O (stereo partly drawn) do in these assays?
M4 PAM: 4; M5 antag: 12; M4 antag: -3; M5 ag: 3; M4 ag: 3; CHRM5 PAM: 1

How did O=c1[nH]c2ccccc2n1C1CCN(C(c2cccs2)c2nnnn2Cc2ccccc2)CC1 (stereo not drawn) do in these assays?
M4 PAM: -5; M5 antag: 7; M4 antag: 14; M5 ag: 2; M4 ag: 10; CHRM5 PAM: -9

Results for C=C1C(=O)O[C@@H]2C[C@@H](C)[C@@H]3C=CC(=O)[C@@]3(C)[C@@H](OC(=O)CC(=O)O[C@H]3[C@@H]4C(=C)C(=O)O[C@@H]4C[C@@H](C)[C@@H]4C=CC(=O)[C@]43C)[C@H]12 ?
M4 PAM: -2; M5 antag: 14; M4 antag: 39*; M5 ag: -1; M4 ag: 1; CHRM5 PAM: 4

What do the screens show for `O=C(Nc1ccc(Cl)cc1)O/N=C(\c1ccccc1)c1ccccn1`?
M4 PAM: -20; M5 antag: 33*; M4 antag: 13; M5 ag: 4; M4 ag: 8; CHRM5 PAM: -12

Results for CCOC(=O)[C@]12Cc3cc(C)ccc3[C@H]1N(C1CCCCC1)C(=O)c1ccccc12 ?
M4 PAM: -3; M5 antag: 6; M4 antag: 20; M5 ag: 27*; M4 ag: 3; CHRM5 PAM: 9

Results for CCOC(=O)C(O)(c1ccc(NC(=S)NC(=O)c2ccc(Cl)cc2Cl)c(C)c1)C(F)(F)F (stereo not drawn) ?
M4 PAM: -28; M5 antag: 37*; M4 antag: 31*; M5 ag: 23; M4 ag: 40*; CHRM5 PAM: -14

Results for CCN(CC)c1ccc(/C=C2\C(=O)NC(=S)N(c3ccc(OC)cc3OC)C2=O)o1 ?
M4 PAM: -5; M5 antag: 3; M4 antag: 10; M5 ag: 34*; M4 ag: 17; CHRM5 PAM: -11

What do the screens show for `COC(=O)C1=C(c2ccc(C(C)=O)cc2)C[C@@H]2CC[C@H]1N2C(=O)NCc1ccco1`?
M4 PAM: -6; M5 antag: 11; M4 antag: 11; M5 ag: 3; M4 ag: 0; CHRM5 PAM: -14

What do the screens show for `NC(N)=N/N=C/c1cn(-c2ccccc2)nc1-c1cccs1`?
M4 PAM: 5; M5 antag: 3; M4 antag: -4; M5 ag: 0; M4 ag: 1; CHRM5 PAM: -2
